Laboratory results taken from publication PMC4004375 (European journal of medicinal chemistry, 2013).

How the values were obtained:
[1] = target: intracellular HCV NS5B RdRp activity (Hepatitis C virus genotype 1b, UniProt P26663); test: BHK-NS5B-FRLuc reporter: intracellular NS5B RdRp activity; type: cell-based; conditions: 100 μM, 42 h, percent of DMSO controls
In short: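 BHK cells stably expressing NS5B and carrying a bicistronic (+)FLuc-(−)UTR-RLuc reporter were grown in DMEM with 10% FBS, antibiotic-antimycotic, nonessential amino acids, 1 mg/mL G418 and […] at 37 °C and 5% CO2. Cells were seeded at 1 × 10^4 cells/well and dosed 8 h later with 100 μM test compound. Cells were lysed 42 h after treatment and read by dual luciferase. Activity is the percent reduction in RLuc/FLuc versus DMSO controls.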

[2] = test system: HCV RNA replication of genotype 2a (Huh7.5-FGR-JC1-Rluc2A); test: HCV 2a replicon luciferase reporter assay; type: cell-based, Hepatitis C virus genotype 2a; conditions: Huh7.5-FGR-JC1-Rluc2A cells, 100 μM, 42 h
[3] = test system: HCV RNA replication of genotype 1b (Huh7/Rep-Feo1b); test: HCV 1b replicon luciferase reporter assay; type: cell-based, Hepatitis C virus genotype 1b; conditions: Huh7/Rep-Feo1b cells, 100 μM, 42 h
Huh7.5 cells = test: Cell viability in parental Huh7.5 cells by MTS assay; type: cell-based; conditions: 100 μM, 42 h
In short: (§1)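 Cytotoxicity was run in parallel with the HCV replicon assays, using parental Huh7.5 cells at 37 °C and 5% CO2. Cells were seeded at 1 × 10^4 cells/well and exposed 8 h later to test compound at 100 μM or to matching DMSO for 42 h. Viability was read by the colorimetric MTS assay.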

[4] = test system: BHK-NS5B-FRLuc reporter cells; type: cell-based; conditions: 100 μM, 42 h, firefly luciferase versus DMSO controls
[5] = Cell viability in parental Huh7.5 cells by MTS assay; type: cell-based; conditions: human, parental Huh7.5 cells, Huh7.5 Cytotoxicity (%)
In short: as §1

Chain of intracellular HCV NS5B RdRp activity (P26663 2420-3010): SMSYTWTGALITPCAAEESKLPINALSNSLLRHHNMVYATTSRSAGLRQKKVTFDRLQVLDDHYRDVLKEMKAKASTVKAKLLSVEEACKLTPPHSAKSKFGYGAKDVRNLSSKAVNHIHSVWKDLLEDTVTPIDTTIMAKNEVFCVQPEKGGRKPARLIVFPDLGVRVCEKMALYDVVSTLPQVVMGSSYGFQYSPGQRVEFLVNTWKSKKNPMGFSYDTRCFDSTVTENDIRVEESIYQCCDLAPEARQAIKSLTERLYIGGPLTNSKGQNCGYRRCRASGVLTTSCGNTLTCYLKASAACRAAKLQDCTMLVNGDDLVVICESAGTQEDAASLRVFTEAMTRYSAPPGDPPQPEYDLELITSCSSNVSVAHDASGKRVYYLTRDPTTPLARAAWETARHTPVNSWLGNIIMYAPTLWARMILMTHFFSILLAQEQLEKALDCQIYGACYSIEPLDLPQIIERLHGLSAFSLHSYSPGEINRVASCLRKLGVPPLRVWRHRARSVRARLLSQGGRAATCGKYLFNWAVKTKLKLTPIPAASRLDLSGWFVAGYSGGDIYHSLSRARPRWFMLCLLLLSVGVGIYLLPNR

Compound	BHK-NS5B FR Luc Inhibition (%) [1]	2a Replicon reporter Inhibition (%) [2]	1b Replicon reporter Inhibition (%) [3]	Huh7.5 Cytotoxicity (%) (Huh7.5 cells)	BHK-NS5B FR Luc Cytotoxicity (%) [4] [%]	cytotoxicity at 42 h, 100 µM [5] [%]
2-[[5-(4-Fluorophenyl)-1,3,4-thiadiazol-2-yl]imino]-5-(2,6-dimethoxybenzylidene)-1,3-thiazolidin-4-one [Compound 17]	7.0 ± 1.8%	50.4 ± 5.2%	51.2 ± 6.3%	13.9 ± 1.6		
2-[[5-(4-Fluorophenyl)-1,3,4-thiadiazol-2-yl]imino]-5-(4-nitrobenzylidene)-1,3-thiazolidin-4-one [Compound 16]	no inhibition and n.i	93.2 ±1.7%	87.7 ± 1.4%	63.0 ± 4.4	73.7 ± 8.6	
Nc1nnc(-c2ccc(F)cc2)s1 [Compound 3, 2-Amino-5-(4-fluorophenyl)-1,3,4-thiadiazole]					0.0	
Nc1nnc(-c2ccc(Cl)cc2)s1 [Compound 4, 2-Amino-5-(4-chlorophenyl)-1,3,4-thiadiazole]	did not inhibit and n.i.					
O=C(CCl)Nc1nnc(-c2ccc(F)cc2)s1 [Compound 5, 2-Chloro-N-[5-(4-fluorophenyl)-1,3,4-thiadiazol-2-yl]acet-amide]		near complete inhibition	near complete inhibition			> 70
O=C(CCl)Nc1nnc(-c2ccc(Cl)cc2)s1 [Compound 6, 2-Chloro-N-[5-(4-chlorophenyl)-1,3,4-thiadiazol-2-yl]acet-amide]		near complete inhibition	near complete inhibition			> 70
O=C1CS/C(=N/c2nnc(-c3ccc(F)cc3)s2)N1 [Compound 7, 2-[[5-(4-Fluorophenyl)-1,3,4-thiadiazol-2-yl]imino]-1,3-thiazolidine-4-one]					0.0	
O=C1N/C(=N\c2nnc(-c3ccc(F)cc3)s2)S/C1=C\c1c(F)cccc1Cl [Compound 12, 2-[[5-(4-Fluorophenyl)-1,3,4-thiadiazol-2-yl]imino]-5-(2-chloro-6-fluoro-benzylidene)-1,3-thiazolidin-4-one]		near complete inhibition	near complete inhibition			> 70
O=C1N/C(=N\c2nnc(-c3ccc(F)cc3)s2)S/C1=C\c1ccc(Cl)cc1Cl [Compound 14, 2-[[5-(4-Fluorophenyl)-1,3,4-thiadiazol-2-yl]imino]-5-(2,4-dichlorobenzylidene)-1,3-thiazolidin-4-one]	n.i					
O=C1N/C(=N\c2nnc(-c3ccc(F)cc3)s2)S/C1=C\c1c(Cl)cccc1Cl [Compound 15, 2-[[5-(4-Fluorophenyl)-1,3,4-thiadiazol-2-yl]imino]-5-(2,6-dichlorobenzylidene)-1,3-thiazolidin-4-one]		near complete inhibition	near complete inhibition			> 70
O=C1N/C(=N\c2nnc(-c3ccc(Cl)cc3)s2)S/C1=C\c1ccc(F)cc1 [Compound 20, 2-[[5-(4-Chlorophenyl)-1,3,4-thiadiazol-2-yl]imino]-5-(4-fluorobenzylidene)-1,3-thiazolidin-4-one]	no inhibition and n.i					
O=C1N/C(=N\c2nnc(-c3ccc(Cl)cc3)s2)S/C1=C\c1c(F)cccc1Cl [Compound 21, 2-[[5-(4-Chlorophenyl)-1,3,4-thiadiazol-2-yl]imino]-5-(2-chloro-6-fluoro-benzylidene)-1,3-thiazolidin-4-one]	n.i.	n.i.	n.i.			0
O=C1N/C(=N\c2nnc(-c3ccc(Cl)cc3)s2)S/C1=C\c1ccccc1Cl [Compound 22, 2-[[5-(4-Chlorophenyl)-1,3,4-thiadiazol-2-yl]imino]-5-(2-chlorobenzylidene)-1,3-thiazolidin-4-one]	n.i.	n.i.	n.i.			0
O=C1N/C(=N\c2nnc(-c3ccc(Cl)cc3)s2)S/C1=C\c1ccc(Cl)cc1Cl [Compound 23, 2-[[5-(4-Chlorophenyl)-1,3,4-thiadiazol-2-yl]imino]-5-(2,4-dichlorobenzylidene)-1,3-thiazolidin-4-one]	n.i.	n.i.	n.i.			0
O=C1N/C(=N\c2nnc(-c3ccc(Cl)cc3)s2)S/C1=C\c1c(Cl)cccc1Cl [Compound 24, 2-[[5-(4-Chlorophenyl)-1,3,4-thiadiazol-2-yl]imino]-5-(2,6-dichlorobenzylidene)-1,3-thiazolidin-4-one]		near complete inhibition	near complete inhibition			> 70
COc1cccc(OC)c1/C=C1\S/C(=N/c2nnc(-c3ccc(Cl)cc3)s2)NC1=O [Compound 25, 2-[[5-(4-Chlorophenyl)-1,3,4-thiadiazol-2-yl]imino]-5-(2,6-dimethoxy-benzylidene)-1,3-thiazolidin-4-one]		near complete inhibition	near complete inhibition			> 70
